# Data as given in ChEMBL document CHEMBL1134494, “2-Amino-6-arylsulfonylbenzonitriles as non-nucleoside reverse transcriptase inhibitors of HIV-1” (J Med Chem, 2001).
# Key:
# HeLa [1] = test: Antiviral activity against K103N/Y181C mutant virus in the HeLa MAGI assay.; format: functional, cell-based, Homo sapiens
# Summary of the method: (§1)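 Isogenic recombinant HIV-1 strains carrying the listed RT mutations were tested against the test compounds in HeLa MAGI indicator cells. Beta-galactosidase was quantified by activation of a chemiluminescent substrate 3 days after infection. IC50 was the concentration inhibiting 50% of the HIV-1-induced beta-galactosidase signal relative to untreated controls. It was determined for each recombinant virus.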
# HeLa [2] = test: Antiviral activity against P236L mutant virus in the HeLa MAGI assay.; format: functional, cell-based, Homo sapiens; summary of the method: as §1
# HeLa [3] = test: Antiviral activity against wild-type HIV-1 in the HeLa MAGI assay.; format: functional, cell-based; settings: Homo sapiens
# Summary of the method: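 HeLa MAGI cells were infected with isogenic recombinant HIV-1. After 3 days, β-galactosidase was quantified by chemiluminescent substrate activation. IC50 is the concentration inhibiting 50% of the HIV-1-induced β-galactosidase signal relative to untreated controls.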
# HeLa [4] = test: Antiviral activity against K103N/P225H mutant virus in the HeLa MAGI assay.; format: functional, cell-based, Homo sapiens; summary of the method: as §1
# HeLa [5] = test: Antiviral activity against V106A/Y181C mutant virus in the HeLa MAGI assay.; format: functional, cell-based, Homo sapiens; summary of the method: as §1
# HeLa [6] = test: Antiviral activity against G190A mutant virus in the HeLa MAGI assay.; format: functional, cell-based, Homo sapiens; summary of the method: as §1
# HeLa [7] = test: Antiviral activity against K103N/L100I mutant virus in the HeLa MAGI assay.; format: functional, cell-based, Homo sapiens; summary of the method: as §1
# HeLa [8] = test: Antiviral activity against V108I/Y181C mutant virus in the HeLa MAGI assay.; format: functional, cell-based, Homo sapiens; summary of the method: as §1
# HeLa [9] = test: Antiviral activity against K103N/V108I mutant virus in the HeLa MAGI assay.; format: functional, cell-based, Homo sapiens; summary of the method: as §1
# HeLa [10] = test: Antiviral activity against K103N mutant virus in the HeLa MAGI assay.; format: functional, cell-based, Homo sapiens; summary of the method: as §1
# HeLa [11] = test: Antiviral activity against Y188C mutant virus in the HeLa MAGI assay.; format: functional, cell-based, Homo sapiens; summary of the method: as §1
# HeLa [12] = test: Antiviral activity against E138K mutant virus in the HeLa MAGI assay.; format: functional, cell-based, Homo sapiens; summary of the method: as §1
# HeLa [13] = test: Antiviral activity against V106A mutant virus in the HeLa MAGI assay.; format: functional, cell-based, Homo sapiens; summary of the method: as §1
# HeLa [14] = test: Antiviral activity against Y181C mutant virus in the HeLa MAGI assay.; format: functional, cell-based, Homo sapiens; summary of the method: as §1
# HeLa [15] = test: Antiviral activity against V108I mutant virus in the HeLa MAGI assay.; format: functional, cell-based, Homo sapiens; summary of the method: as §1
# MT4 [16] = test: Cell culture cytotoxicity against MT-4 cells.; format: functional, cell-based; settings: Homo sapiens
# Summary of the method: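 MT4 cells were exposed to compound in parallel with the 5-day HIV-1 strain 3B cytopathic-effect assay. Compound-induced cytotoxicity is reported as the cell culture cytotoxicity IC50 (CCIC50).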
# [17] = test system: Human immunodeficiency virus 1; test: Antiviral activity against HIV-1 infected human MT-4 cells.; format: functional, organism-based; settings: Human immunodeficiency virus 1, MT4
# Summary of the method: (§2)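 HTLV-1-transformed MT4 cells were infected with HIV-1 strain 3B at 100× the amount giving a 50% drop in cell growth. They were cultured 5 days with a range of compound concentrations. IC50 is the concentration restoring 50% of infected-cell growth (cytopathic effect) relative to uninfected MT4 controls.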
# [18] = target: Human immunodeficiency virus type 1 reverse transcriptase (Human immunodeficiency virus 1, UniProt Q72547); test: Inhibitory activity against HIV-1 reverse transcriptase
# Summary of the method: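 Recombinant HIV RT at 1 nM was combined with 40 nM Eu-chelate-labeled biotinylated DNA primer/RNA template and 100 nM Cy5-dUTP. Reactions were started with enzyme.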
# MT4 [19] = test: Antiviral activity against HIV-1 infected MT-4 cells; no significant activity uM; format: functional, cell-based; settings: Homo sapiens; summary of the method: as §2
# MT4 [20] = test: Antiviral activity against HIV-1 infected MT-4 cells at a dose of 5 uM; format: functional; settings: Homo sapiens
# MT4 [21] = test: Antiviral activity against HIV-1 infected MT-4 cells; No significant activity uM; format: functional, cell-based; settings: Homo sapiens; summary of the method: as §2
# [22] = target: Human immunodeficiency virus type 1 reverse transcriptase (Human immunodeficiency virus 1) (UniProt Q72547); test: Inhibitory activity against HIV-1 reverse transcriptase; no significant activity uM
# Summary of the method: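 Recombinant HIV RT at 1 nM was added to start 50 µL reactions. Cy5-dUMP incorporation was followed for 30 min by time-resolved energy transfer (excitation 340 nm, emission 665 nm).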
SMILES,IC50 (HeLa [1]),IC50 (HeLa [2]),IC50 (HeLa [3]),IC50 (HeLa [4]),IC50 (HeLa [5]),IC50 (HeLa [6]),IC50 (HeLa [7]),IC50 (HeLa [8]),IC50 (HeLa [9]),IC50 (HeLa [10]),IC50 (HeLa [11]),IC50 (HeLa [12]),IC50 (HeLa [13]),IC50 (HeLa [14]),IC50 (HeLa [15]),IC50 (MT4 [16]),IC50 [17],IC50 [18],further results
O=C1Nc2ccc(Cl)cc2[C@@](C#CC2CC2)(C(F)(F)F)O1 [EFAVIRENZ],42 nM,0.5 nM,0.9 nM,130 nM,3.3 nM,6.4 nM,1600 nM,3.3 nM,74 nM,24 nM,1.2 nM,0.8 nM,1.5 nM,1.8 nM,1.4 nM,–,–,–,–
N#Cc1c(N)cccc1S(=O)(=O)c1cc(Cl)cc(Cl)c1,> 50000 nM,2.5 nM,37 nM,3800 nM,1800 nM,84 nM,5500 nM,58000 nM,4000 nM,8300 nM,140 nM,85 nM,6.2 nM,50000 nM,47 nM,> 200000 nM,70 nM,30 nM,–
COc1ccc(Sc2cccc(N)c2C#N)cc1,–,–,–,–,–,–,–,–,–,–,–,–,–,–,–,–,–,> 17000 nM,NS (MT4 [19]): no significant activity
Cc1cc(Cl)cc(S(=O)(=O)c2cccc(N)c2C#N)c1,> 50000 nM,10 nM,15 nM,19000 nM,210 nM,40 nM,20000 nM,13000 nM,33000 nM,3600 nM,400 nM,15 nM,2.8 nM,14000 nM,17 nM,> 200000 nM,30 nM,5 nM,–
COc1cc(C(F)(F)F)cc(S(=O)(=O)c2cccc(N)c2C#N)c1,> 50000 nM,7 nM,63 nM,5500 nM,2100 nM,660 nM,5000 nM,36000 nM,10000 nM,10500 nM,400 nM,80 nM,13 nM,36000 nM,120 nM,164000 nM,90 nM,40 nM,–
N#Cc1c(N)cccc1Sc1cc(Cl)cc(Cl)c1,–,–,–,–,–,–,–,–,–,–,–,–,–,–,–,3000 nM,–,120 nM,inhibition at 5 µM (MT4 [20]): 62%
Cc1cc(Br)cc(S(=O)(=O)c2cccc(N)c2C#N)c1,> 50000 nM,11 nM,9 nM,13000 nM,77 nM,31 nM,16000 nM,18000 nM,15000 nM,970 nM,1700 nM,15 nM,1.5 nM,10000 nM,11 nM,133000 nM,20 nM,3 nM,–
N#Cc1c(N)cccc1S(=O)(=O)c1cccc2ccccc12,> 50000 nM,2 nM,14 nM,2800 nM,230 nM,200 nM,1700 nM,66000 nM,3500 nM,2300 nM,180 nM,68 nM,5.4 nM,29000 nM,30 nM,> 200000 nM,3320 nM,1000 nM,–
O=[N+]([O-])c1ccccc1[S+]([O-])c1ccccc1[N+](=O)[O-],–,–,–,–,–,–,–,–,–,–,–,–,–,–,–,–,–,–,NS (MT4 [21]): No significant activity
Cc1ccccc1Sc1cccc(N)c1C#N,–,–,–,–,–,–,–,–,–,–,–,–,–,–,–,> 40000 nM,16000 nM,–,NS [22]: no significant activity
COc1cc(C)cc(S(=O)(=O)c2cccc(N)c2C#N)c1,> 50000 nM,8 nM,14 nM,7800 nM,420 nM,87 nM,19000 nM,14000 nM,16000 nM,1800 nM,300 nM,29 nM,2.9 nM,13000 nM,29 nM,94000 nM,50 nM,10 nM,–
Cc1ccnc2c1NC(=O)c1cccnc1N2C1CC1 [NEVIRAPINE],> 50000 nM,56 nM,89 nM,10000 nM,> 10000 nM,> 10000 nM,10000 nM,> 10000 nM,21000 nM,7100 nM,2200 nM,72 nM,~10000 nM,> 10000 nM,340 nM,–,–,–,–
Cc1cccc(Sc2cccc(N)c2C#N)c1,–,–,–,–,–,–,–,–,–,–,–,–,–,–,–,79000 nM,6100 nM,960 nM,–
CCCCOc1cc(C)cc(S(=O)(=O)c2cccc(N)c2C#N)c1,–,–,–,–,–,–,–,–,–,–,–,–,–,–,–,> 2000 nM,600 nM,400 nM,–
COc1ccc(S(=O)(=O)c2cccc(N)c2C#N)cc1,–,–,–,–,–,–,–,–,–,–,–,–,–,–,–,> 200000 nM,25000 nM,13000 nM,–
N#Cc1c(N)cccc1Sc1cccc(F)c1,–,–,–,–,–,–,–,–,–,–,–,–,–,–,–,162000 nM,9800 nM,12000 nM,–
N#Cc1c(N)cccc1Sc1cccc(N)c1,–,–,–,–,–,–,–,–,–,–,–,–,–,–,–,168000 nM,31500 nM,> 23000 nM,–
Cc1cc(C)cc(S(=O)(=O)c2cccc(N)c2C#N)c1,> 50000 nM,5 nM,11 nM,3300 nM,490 nM,30 nM,3000 nM,13000 nM,4800 nM,1100 nM,210 nM,17 nM,2.4 nM,14000 nM,17 nM,> 200000 nM,10 nM,–,–
N#Cc1c(N)cccc1Sc1cccc(Br)c1,–,–,–,–,–,–,–,–,–,–,–,–,–,–,–,53000 nM,5100 nM,15000 nM,–
N#Cc1c(N)cccc1[S+]([O-])c1cc(Cl)ccc1Cl (centres undefined),–,–,–,–,–,–,–,–,–,–,–,–,–,–,–,> 200000 nM,9850 nM,6200 nM,–
COc1ccccc1Sc1cccc(N)c1C#N,–,–,–,–,–,–,–,–,–,–,–,–,–,–,–,> 200000 nM,4300 nM,2700 nM,–
N#Cc1ccccc1[S+]([O-])c1cccc(N)c1C#N (centres undefined),–,–,–,–,–,–,–,–,–,–,–,–,–,–,–,> 200000 nM,3900 nM,9900 nM,–
N#Cc1c(N)cccc1S(=O)(=O)c1cccc(C(F)(F)F)c1,–,–,–,–,–,–,–,–,–,–,–,–,–,–,–,197000 nM,3500 nM,5300 nM,–
